ChEMBL document CHEMBL2169880, “Synthesis of C-Pseudonucleosides Bearing Thiazolidin-4-one as a Novel Potential Immunostimulating Agent” (2011)
Active and inactive are the calls of the source. The rule behind the calls is not given here.

Experiments:
[1] = Immunostimulating activity in BALb/c mouse splenocytes assessed as increase in LPS-induced cell proliferation at 5 uM after 72 hrs by MTT assay; type: functional, Splenocyte
Method in brief: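 Splenocyte proliferation induced by LPS, with compound added at 5 μM. Reported as % increase over LPS-treated cells. Means ± SEM of at least three independent experiments.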

B [2] = test: Immunostimulating activity in BALb/c mouse CD19+ B cells at 5 uM after 72 hrs […]; type: functional, cell-based
Method in brief: (§1)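 CD3+, CD4+ and CD8+ T cells and CD19+ B cells from splenocyte cultures quantified by flow cytometry. Compound at 5, 10 or 50 μM, compared with Con A-treated cells. Means ± SEM of at least three independent experiments.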

T-cell [3] = test: Immunostimulating activity in BALb/c mouse CD8+ T cells at 5 uM after 72 hrs […]; type: functional, cell-based; method in brief: as §1
T-cell [4] = test: Immunostimulating activity in BALb/c mouse CD4+ T cells at 5 uM after 72 hrs by MTT assay; type: functional, cell-based
T-cell [5] = test: Immunostimulating activity in BALb/c mouse CD3+ T cells at 5 uM after 72 hrs by […]; type: functional, cell-based; method in brief: as §1
Splenocyte [6] = test: Immunostimulating activity in concanavalin A-stimulated BALb/c mouse splenocytes assessed as increase in IL2 secretion at 5 uM after 72 hrs by ELISA; type: functional
Method in brief: (§2)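 IL-4, IL-2 and IFN-γ measured by mouse ELISA in supernatants of total splenocyte cultures. Cultures contained concanavalin A (printed as 20 μM) plus compound at 5, 10 or 50 μM. Compared with Con A alone. Means ± SEM of at least three independent experiments.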

[7] = (§3) Immunostimulating activity in BALb/c mouse splenocytes assessed as increase in concanavalin A-induced cell proliferation at 5 uM after 72 hrs by MTT assay; type: functional, Splenocyte
Method in brief: (§4)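 Mouse splenocytes co-treated with concanavalin A and compound at 5, 10, 25, 50 or 100 μM. Incubated 72 h at 37 °C under 5% CO₂, then proliferation read by MTT. Result expressed as % increase relative to Con A alone. Means ± SEM of at least three independent experiments.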

Splenocyte [8] = test: Immunostimulating activity in concanavalin A-stimulated BALb/c mouse splenocytes assessed as increase in IFNgamma secretion at 5 uM after 72 hrs by ELISA; type: functional, cell-based; method in brief: as §2
Splenocyte [9] = test: Immunostimulating activity in concanavalin A-stimulated BALb/c mouse splenocytes assessed as increase in IL4 secretion at 5 uM after 72 hrs by ELISA; type: functional; method in brief: as §2
Splenocyte [10] = test: Immunostimulating activity in BALb/c mouse splenocytes assessed as cell proliferation at 5 to 100 uM after 72 hrs by MTT assay; type: functional, cell-based
Method in brief: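 Mouse splenocytes exposed to compound without concanavalin A. Proliferation measured by MTT after 72 h at 37 °C, 5% CO₂.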

[11] = Immunostimulating activity in BALb/c mouse splenocytes assessed as increase in concanavalin A-induced cell proliferation at 50 uM after 72 hrs by MTT assay; type: functional, Splenocyte; method in brief: as §4
[12] = Immunostimulating activity in BALb/c mouse splenocytes assessed as increase in concanavalin A-induced cell proliferation at 25 uM after 72 hrs by MTT assay; type: functional, Splenocyte; method in brief: as §4
[13] = Immunostimulating activity in BALb/c mouse splenocytes assessed as increase in concanavalin A-induced cell proliferation at 10 uM after 72 hrs by MTT assay; type: functional, Splenocyte; method in brief: as §4
B [14] = test: Immunostimulating activity in BALb/c mouse CD19+ B cells at 50 uM after 72 hrs by MTT assay; type: functional, cell-based
T-cell [15] = test: Immunostimulating activity in BALb/c mouse CD8+ T cells at 50 uM after 72 hrs by […]; type: functional, cell-based; method in brief: as §1
T-cell [16] = test: Immunostimulating activity in BALb/c mouse CD4+ T cells at 50 uM after 72 hrs by MTT assay; type: functional, cell-based
T-cell [17] = test: Immunostimulating activity in BALb/c mouse CD3+ T cells at 50 uM after 72 hrs by […]; type: functional, cell-based; method in brief: as §1
Splenocyte [18] = test: Immunostimulating activity in concanavalin A-stimulated BALb/c mouse splenocytes assessed as increase in IL2 secretion at 50 uM after 72 hrs by ELISA; type: functional; method in brief: as §2
Splenocyte [19] = test: Immunostimulating activity in concanavalin A-stimulated BALb/c mouse splenocytes assessed as increase in IFNgamma secretion at 50 uM after 72 hrs by ELISA; type: functional; method in brief: as §2
Splenocyte [20] = test: Immunostimulating activity in concanavalin A-stimulated BALb/c mouse splenocytes assessed as increase in IL4 secretion at 50 uM after 72 hrs by ELISA; type: functional; method in brief: as §2
[21] = Immunostimulating activity in BALb/c mouse splenocytes assessed as increase in concanavalin A-induced cell proliferation at 100 uM after 72 hrs by MTT assay; type: functional, Splenocyte; method in brief: as §4
B [22] = test: Immunostimulating activity in BALb/c mouse CD19+ B cells at 10 uM after 72 hrs by MTT assay; type: functional, cell-based
T-cell [23] = test: Immunostimulating activity in BALb/c mouse CD8+ T cells at 10 uM after 72 hrs by MTT assay; type: functional, cell-based
T-cell [24] = test: Immunostimulating activity in BALb/c mouse CD4+ T cells at 10 uM after 72 hrs by […]; type: functional, cell-based; method in brief: as §1
T-cell [25] = test: Immunostimulating activity in BALb/c mouse CD3+ T cells at 10 uM after 72 hrs by MTT assay; type: functional, cell-based
Splenocyte [26] = test: Immunostimulating activity in concanavalin A-stimulated BALb/c mouse splenocytes assessed as increase in IL2 secretion at 10 uM after 72 hrs by ELISA; type: functional; method in brief: as §2
Splenocyte [27] = test: Immunostimulating activity in concanavalin A-stimulated BALb/c mouse splenocytes assessed as increase in IFNgamma secretion at 10 uM after 72 hrs by ELISA; type: functional; method in brief: as §2
Splenocyte [28] = test: Immunostimulating activity in concanavalin A-stimulated BALb/c mouse splenocytes assessed as increase in IL4 secretion at 10 uM after 72 hrs by ELISA; type: functional; method in brief: as §2
Splenocyte [29] = test: as §3; type: functional; method in brief: as §4

## O=C1CS[C@H]([C@H]2O[C@H](CO)[C@@H](O)[C@@H]2O)N1c1ccccc1
[1]
  Activity: 238%
B [2]
  Activity: Active
T-cell [3]
  Activity: inactive
T-cell [4]
  Activity: Active
T-cell [5]
  Activity: Active
Splenocyte [6]
  Activity: 138%
[7]
  Activity: 166%
Splenocyte [8]
  Activity: inactive
Splenocyte [9]
  Activity: 41%
Splenocyte [10]
  Activity: inactive
[11]
  Activity: 171%
[12]
  Activity: <50%
[13]
  Activity: <50%

## CN1C(=O)CS[C@@H]1[C@H]1O[C@H](CO)[C@@H](O)[C@@H]1O
B [14]
  Activity: inactive
T-cell [15]
  Activity: inactive
T-cell [16]
  Activity: Active
T-cell [17]
  Activity: Active
Splenocyte [18]
  Activity: 37%
[7]
  Activity: 111%
Splenocyte [19]
  Activity: 30%
Splenocyte [20]
  Activity: 42%
Splenocyte [10]
  Activity: inactive
[21]
  Activity: 230%
[11]
  Activity: 327%
[12]
  Activity: 91%
[13]
  Activity: 98%

## CCCCCCCCCCCCCCCCCCN1C(=O)CS[C@H]1[C@H]1O[C@H](CO)[C@@H](O)[C@@H]1O
[7]
  Activity: <50%
[21]
  Activity: <50%
[11]
  Activity: <50%
[12]
  Activity: <50%
[13]
  Activity: <50%

## CN1C(=O)CS[C@H]1[C@H]1O[C@H](CO)[C@@H](O)[C@@H]1O
B [22]
  Activity: inactive
T-cell [23]
  Activity: inactive
T-cell [24]
  Activity: Active
T-cell [25]
  Activity: Active
Splenocyte [26]
  Activity: 78%
[7]
  Activity: 28%
Splenocyte [27]
  Activity: 21%
Splenocyte [28]
  Activity: 43%
Splenocyte [10]
  Activity: inactive
[21]
  Activity: 245%
[11]
  Activity: 35%
[12]
  Activity: 138%
[13]
  Activity: 290%

## CCCCN1C(=O)CS[C@@H]1[C@H]1O[C@H](CO)[C@@H](O)[C@@H]1O
[7]
  Activity: <50%
[21]
  Activity: <50%
[11]
  Activity: <50%
[12]
  Activity: <50%
[13]
  Activity: <50%

## O=C1CS[C@@H]([C@H]2O[C@H](CO)[C@@H](O)[C@@H]2O)N1c1ccccc1
[1]
  Activity: 117%
B [2]
  Activity: Active
T-cell [3]
  Activity: inactive
T-cell [4]
  Activity: Active
T-cell [5]
  Activity: Active
Splenocyte [6]
  Activity: 99%
Splenocyte [29]
  Activity: Active
Splenocyte [8]
  Activity: inactive
Splenocyte [9]
  Activity: 39%
Splenocyte [10]
  Activity: inactive
[21]
  Activity: <50%
[11]
  Activity: <50%
[12]
  Activity: <50%
[13]
  Activity: <50%

## CCCCN1C(=O)CS[C@H]1[C@H]1O[C@H](CO)[C@@H](O)[C@@H]1O
[7]
  Activity: <50%
[21]
  Activity: <50%
[11]
  Activity: <50%
[12]
  Activity: <50%
[13]
  Activity: <50%

## CCCCCCCCCCCCCCCCCCN1C(=O)CS[C@@H]1[C@H]1O[C@H](CO)[C@@H](O)[C@@H]1O
[7]
  Activity: <50%
[21]
  Activity: <50%
[11]
  Activity: <50%
[12]
  Activity: <50%
[13]
  Activity: <50%

## CCCCCCCCN1C(=O)CS[C@@H]1[C@H]1O[C@H](CO)[C@@H](O)[C@@H]1O
[7]
  Activity: <50%
[21]
  Activity: <50%
[11]
  Activity: <50%
[12]
  Activity: <50%
[13]
  Activity: <50%

## CCCCCCCCN1C(=O)CS[C@H]1[C@H]1O[C@H](CO)[C@@H](O)[C@@H]1O
[7]
  Activity: <50%
[21]
  Activity: <50%
[11]
  Activity: <50%
[12]
  Activity: <50%
[13]
  Activity: <50%
